# Screens deposited in PubChem BioAssay by Sanford-Burnham Center for Chemical Genomics.
# hIAP block – blocks human intestinal alkaline phosphatase. purified IAP, CDP-Star luminescence, 30 min. hit rate 0.12% among 330,000. AID 2544. inhibition, % at 10 µM. P09923;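 active means inhibition reaching a set limit with compound at 10 µM in the primary screen, cut at about 35% in these data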
# Target sequence (P09923 whole entry, looked up): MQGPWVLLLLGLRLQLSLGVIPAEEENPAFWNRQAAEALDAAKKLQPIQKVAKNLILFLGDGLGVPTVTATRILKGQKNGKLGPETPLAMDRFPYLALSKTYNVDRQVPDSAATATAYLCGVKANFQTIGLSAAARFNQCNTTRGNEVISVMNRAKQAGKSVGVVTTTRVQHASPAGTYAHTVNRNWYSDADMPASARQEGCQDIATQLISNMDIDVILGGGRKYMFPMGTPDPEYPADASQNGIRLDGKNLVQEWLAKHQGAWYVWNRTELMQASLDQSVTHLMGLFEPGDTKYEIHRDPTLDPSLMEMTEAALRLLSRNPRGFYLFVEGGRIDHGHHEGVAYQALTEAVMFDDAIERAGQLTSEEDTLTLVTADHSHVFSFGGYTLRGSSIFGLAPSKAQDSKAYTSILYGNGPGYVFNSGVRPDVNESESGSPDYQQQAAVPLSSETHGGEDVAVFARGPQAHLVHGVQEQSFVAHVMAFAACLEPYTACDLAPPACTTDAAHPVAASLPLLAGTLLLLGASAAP
# mIAP activ – mouse IAP activation; muIAP, CDP-Star luminescence, 30 min; stronger effect = higher value; 1 = vehicle-only enzyme signal, 0 = enzyme-free wells; activation factor at 10 µM; hit rate 0.24% among 330,000; AID 2805;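 active means activation factor of at least 2 at 20 µM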
#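 Assay system: mouse IAP enzyme; reagent: chemiluminescent substrate CDP-Star; dosing: test compounds delivered from DMSO solution; schedule: 30 min at room temperature; measured by: luminescence from enzymatic CDP-Star hydrolysis; controls: DMSO-only wells and no-enzyme negative control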
# mIAP block – blocks mouse intestinal alkaline phosphatase. inhibition, % at 10 µM. purified mouse IAP, CDP-Star luminescence, 30 min. AID 2806. hit rate 0.2% among 330,000;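 active means inhibition of at least 40% at 10 µM in the primary screen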
# bIAP activator – increases bovine intestinal alkaline phosphatase activity; purified bovine IAP, CDP-star luminescence, 30 min; stronger effect = higher value; fold of DMSO-control signal, blank-subtracted; hit rate 0.17% among 200,000; activation factor at 20 µM; AID 1016;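 active means activation factor of 2 or more at 20 µM, a signal rise over negative controls twice the positive control's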
# bIAP inh – intestinal alkaline phosphatase (bovine) inhibition. purified bovine IAP, CDP-star luminescence, 30 min. inhibition, % at 20 µM. 190,000 tested, under 10 active. AID 1019;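 active means over 50% inhibition of intestinal alkaline phosphatase at 20 µM in the single-dose screen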
#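 test system = bovine IAP enzyme | medium = DEA buffer 100 mM, pH 9.8, with MgCl2 1.0 mM, ZnCl2 0.02 mM | detection = luminescence | dosing = single compound dose of 20 µM, 2% DMSO final | incubation = 30 min reaction at room temperature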
# hIAP activ – increases human intestinal alkaline phosphatase activity. hit rate 0.16% among 330,000. P09923. AID 2524. activation factor at 10 µM. purified human IAP, CDP-Star luminescence, 30 min; stronger effect = higher value; 1 = vehicle-only enzyme, 0 = enzyme-free background;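 active means activation factor of the enzyme at least 2-fold when tested at 20 µM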
# A number is an active result; . = inactive; / = no result given. This is a sample that favours compounds with a hit; in the whole collection about 0.77% have one here.
SMILES,hIAP block,mIAP activ,mIAP block,bIAP activator,bIAP inh,hIAP activ
COc1cc2c(cc1OC)C1(CCCC1)CNC2c1ccc([N+](=O)[O-])cc1 (stereo not given),.,.,.,.,.,.
COC(=O)N/N=C(C)\C=C\c1ccco1,.,.,.,6.4,.,.
Cc1cccc2sc(NNC(=O)c3cc(=O)c4ccccc4o3)nc12,.,.,.,.,.,.
N#Cc1ccc(NC(=O)Nc2ccc(Oc3ccc(NC(=O)Nc4ccc(C#N)cc4)cc3)cc2)cc1,.,2.4,.,/,/,.
CCCN1C=CC(=C/C=C(\C#N)C(=O)OCC)C=C1,37,.,.,.,.,.
FC(F)Sc1ccc(NC(=S)NC2CCCC2)cc1,.,2.6,.,.,.,.
CCOC(=O)c1c(C)n(-c2ccc(C)cc2)c2ccc(OCC(O)CNCCCO)cc12 (stereo not given),.,.,.,2,.,.
CCC(C)(C)NC(=O)C(c1cccc(OC)c1)N(C(=O)c1ccn[nH]1)c1cccc(OC)c1 (stereo not given),.,.,.,.,.,.
COc1ccccc1NC(=S)NCCC(c1ccccc1)c1ccccc1,.,2.08,.,.,.,.
O=C(O)CCN1C(=O)/C(=C/c2ccc(-c3nc4ccccc4s3)o2)SC1=S,.,.,.,.,.,.
CCOC(=O)c1c(N)sc(=S)c2c1CCC2,.,.,41,.,.,.
Cc1c(CCOC(=O)C23CC4CC(CC(C)(C4)C2)C3)sc[n+]1CC(=O)c1ccccc1,.,.,43,.,.,.
S=C(NCc1ccc(Cl)cc1Cl)Nc1ccccc1,.,2.4,.,.,.,.
CC(C1CC2CCC1C2)N1CC(O)=C(c2nc3ccccc3[nH]2)C1=N (stereo not given),.,.,.,/,/,.
Cc1cc2cc(CNC(=S)NCc3ccccc3)ccc2n1C,.,2.3,.,.,.,.
O=C(Nc1nc(-c2ccccc2)cs1)Nc1ccc(F)cc1F,.,.,.,.,.,.
COc1ccc(CNC(=S)Nc2ccc(F)c(Cl)c2)cc1,.,2.6,.,.,.,.
O=C(Nc1n[nH]c(C2CCCCC2)n1)C1CCCCC1,.,2.3,.,8.1,.,.
Cc1cc(NCCCn2ccnc2)n2nc(-c3ccc(F)cc3)cc2n1,.,.,.,.,.,.
O=C1C2C3C=CC(C3)C2C(=O)N1c1n[nH]c(-c2ccccc2)n1 (stereo not given),.,.,.,.,.,.
Cc1ccccc1-c1ccc(C(=O)Nc2cccc(F)c2)o1,.,.,.,3.5,.,.
CCCCCCC(C)NC(=S)Nc1cc(S(=O)(=O)N(C)C)ccc1C (stereo not given),.,4.8,.,.,.,.
CC(C)c1ccc(NC(=S)NCc2ccc3c(c2)OCO3)cc1,.,2.52,.,.,.,.
COc1ccc(-c2nn(-c3ccccc3C)cc2CNCCc2cnc[nH]2)cc1F,.,.,.,2.3,.,.
COc1ccccc1NC(=O)CC(NCc1ccccc1)C(=O)O (stereo not given),.,.,.,2.3,.,.
SMILES,hIAP block,mIAP activ,mIAP block,bIAP activator,bIAP inh,hIAP activ
O=C(NC1CCCCC1)N(C1=NCCCCC1)c1ccc(Br)cc1,.,.,.,.,.,.
Cc1ccc(S(=O)(=O)Nc2ccccc2F)cc1C(=O)N1CCCC1,.,.,.,/,/,.
Cc1cccc(NC(NC(=O)c2ccccc2[N+](=O)[O-])C(Cl)(Cl)Cl)c1 (stereo not given),.,.,.,.,.,.
c1ccc(N2N=C(c3cccs3)CC2c2ccco2)cc1 (stereo not given),.,2.08,.,.,.,.
O=C(CN1C(=O)c2ccccc2C1=O)Nc1nnc(C2CCCO2)s1 (stereo not given),.,.,.,.,.,.
COc1ccc(C2C(CC(=O)O)=C(O)C(=O)N2c2ccccc2)cc1 (stereo not given),.,.,.,.,.,.
S=C(NCc1ccccc1)Nc1ccc(Oc2ccccc2)cc1,.,3.8,.,/,/,.
O=C(COC(=O)c1ccc(S(=O)(=O)NCc2ccco2)cc1)Nc1ccccc1,.,.,.,/,/,.
CCOc1ccc(CNC(=O)C2CCN(c3nnc(C)c4c(C)n(-c5ccc(C)cc5)nc34)CC2)cc1,.,.,.,/,/,.
COc1cc(C)c2c(c1C=O)Oc1c(c(C)c(O)c3c1C(O)OC3=O)OC2=O (stereo not given),.,.,54,.,.,.
COC(=O)c1ccccc1N1C(=O)C2C(C1=O)[C@H]1C=C[C@@H]2C1 (stereo not given in full),.,.,50,.,.,.
Cc1nc2c3ccccc3nc(NNC(=O)CCC(=O)NC3CCCC3)n2n1,.,.,.,.,.,.
FC(F)(F)c1cccc(NC(=S)NC2CCCC2)c1,.,2.6,.,.,.,.
Cn1c(C(O)c2ccc3c(c2)OCO3)nc2ccccc21 (stereo not given),.,.,.,.,.,.
COc1ccc(NC(=O)CC(NCCc2ccccc2)C(=O)O)c(OC)c1 (stereo not given),.,.,.,.,.,.
COc1ccc(NC(=O)CN(c2cc(C)cc(C)c2)S(=O)(=O)c2c(C)noc2C)cc1OC,.,2.1,.,.,.,.
CSCc1nc2sc(C(=O)Nc3nc(C)cs3)c(C)c2c(=O)[nH]1,.,.,42,.,.,.
Cn1nc(OC(=O)Nc2ccccc2)cc1C(F)(F)F,.,.,.,.,.,.
CCOc1ccc(N(CC(=O)Nc2ccc(C)c(C)c2)S(=O)(=O)c2c(C)noc2C)cc1,.,2.1,.,.,.,.
COc1ccc(C(C)NC(=S)NCc2ccc(F)cc2)cc1OC (stereo not given),.,.,.,/,/,.
Cc1csc(NC(=O)CSc2nnnn2C)n1,.,.,.,.,.,.
Cc1cccc(C(C)C)c1NC(=O)COC(=O)Cc1ccsc1,.,.,.,4.1,.,.
O=C(Nc1ccc(F)cc1)Nc1cnccn1,.,.,.,/,/,.
Cc1ccccc1-c1cn(-c2ccccc2)c(=S)[nH]1,.,.,.,/,/,.
Cc1ccc2c(c1)N(CC(=O)O)C(=O)CO2,.,.,.,.,.,.
SMILES,hIAP block,mIAP activ,mIAP block,bIAP activator,bIAP inh,hIAP activ
Cc1ccc(-n2c(C)cc(/C=N/NC(N)=S)c2C)cc1,.,.,.,.,.,.
COc1ccc(-n2cc(CNCCc3cnc[nH]3)c(-c3cccc(F)c3)n2)cc1,.,.,.,2.9,.,.
O=C(Nc1ccccc1)Nc1ccc(-n2ccc(C(F)(F)F)n2)cc1,.,2.4,.,/,/,.
COc1cc(NC(=O)CN(c2ccc(C)cc2)S(=O)(=O)c2c(C)noc2C)cc(OC)c1,.,.,.,/,/,.
CCOC1=C/C(=C/c2c(N)n3nc(CC(=O)N4CCCCC4)sc3nc2=O)C=CC1=O,.,.,.,/,/,.
CCC(C)NC(=O)C1CCN(C(=O)N(C)C)CC1 (stereo not given),.,.,.,.,.,.
O=C(NCc1ccc(F)cc1)C1CCN(S(=O)(=O)c2ccc3c(c2)OCCCO3)CC1,.,.,.,.,.,.
